pEC50, pKi: −log10 of the molar value.
Key:
[1] = Displacement of [3H]cytisine from neuronal nicotinic acetylcholine receptor in rat brain membrane; format: cell membranes
[2] = target: T1, Neuronal acetylcholine receptor; alpha3/beta4 (Homo sapiens, UniProt P30926+P32297); assay: Agonist activity at recombinant human alpha-3-beta-4 nAChR expressed in HEK293 cells assessed as induction of calcium influx by FLIPR assay; format: functional, cell-based; settings: for pEC50: read-out: EC50; for EC50: read-out: Log EC50 (converted)
[3] = target: T2, Neuronal acetylcholine receptor; alpha4/beta2 (Homo sapiens, UniProt P17787+P43681); assay: Agonist activity at recombinant human alpha-4-beta-2 nAChR expressed in HEK293 cells assessed as induction of calcium influx by FLIPR assay relative to nicotine; format: functional, cell-based
How it was run: (§1)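 HEK-293 lines stably expressing human α4β2 or α3β4 nAChR, grown 24-48 h at 37 °C on poly-D-lysine in DMEM/10% FBS. Loaded with 2-4 µM Fluo-4 AM for ~0.75-1 h at room temperature in the dark, in NMDG Ringer pH 7.4. Serial log dilutions added, then peak calcium fluorescence read on FLIPR after buffer-blank subtraction.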

[4] = target: T2, Neuronal acetylcholine receptor; alpha4/beta2; assay: Agonist activity at recombinant human alpha-4-beta-2 nAChR expressed in HEK293 cells assessed as induction of calcium influx by FLIPR assay; format: functional, cell-based; settings: for pEC50: read-out: EC50; for EC50: read-out: Log EC50 (converted)
[5] = target: T1, Neuronal acetylcholine receptor; alpha3/beta4; assay: Agonist activity at recombinant human alpha3beta4 nAChR expressed in HEK293 cells assessed as induction of calcium influx by FLIPR assay relative to nicotine; format: functional, cell-based; how it was run: as §1

T2 sequence (P17787 whole entry): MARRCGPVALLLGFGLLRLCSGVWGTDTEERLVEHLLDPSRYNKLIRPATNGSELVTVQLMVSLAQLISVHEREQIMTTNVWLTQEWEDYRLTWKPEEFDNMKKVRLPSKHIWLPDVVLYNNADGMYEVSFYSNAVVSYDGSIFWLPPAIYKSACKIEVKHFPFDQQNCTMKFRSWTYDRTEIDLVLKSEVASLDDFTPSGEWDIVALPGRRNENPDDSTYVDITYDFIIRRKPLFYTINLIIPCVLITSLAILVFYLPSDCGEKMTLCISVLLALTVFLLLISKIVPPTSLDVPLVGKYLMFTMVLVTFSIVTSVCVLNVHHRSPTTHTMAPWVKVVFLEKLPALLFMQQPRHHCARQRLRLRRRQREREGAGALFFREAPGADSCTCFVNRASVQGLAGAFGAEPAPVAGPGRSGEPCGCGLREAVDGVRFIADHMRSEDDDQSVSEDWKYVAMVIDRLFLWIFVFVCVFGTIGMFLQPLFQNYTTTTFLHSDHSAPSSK
T2 sequence (P43681 whole entry): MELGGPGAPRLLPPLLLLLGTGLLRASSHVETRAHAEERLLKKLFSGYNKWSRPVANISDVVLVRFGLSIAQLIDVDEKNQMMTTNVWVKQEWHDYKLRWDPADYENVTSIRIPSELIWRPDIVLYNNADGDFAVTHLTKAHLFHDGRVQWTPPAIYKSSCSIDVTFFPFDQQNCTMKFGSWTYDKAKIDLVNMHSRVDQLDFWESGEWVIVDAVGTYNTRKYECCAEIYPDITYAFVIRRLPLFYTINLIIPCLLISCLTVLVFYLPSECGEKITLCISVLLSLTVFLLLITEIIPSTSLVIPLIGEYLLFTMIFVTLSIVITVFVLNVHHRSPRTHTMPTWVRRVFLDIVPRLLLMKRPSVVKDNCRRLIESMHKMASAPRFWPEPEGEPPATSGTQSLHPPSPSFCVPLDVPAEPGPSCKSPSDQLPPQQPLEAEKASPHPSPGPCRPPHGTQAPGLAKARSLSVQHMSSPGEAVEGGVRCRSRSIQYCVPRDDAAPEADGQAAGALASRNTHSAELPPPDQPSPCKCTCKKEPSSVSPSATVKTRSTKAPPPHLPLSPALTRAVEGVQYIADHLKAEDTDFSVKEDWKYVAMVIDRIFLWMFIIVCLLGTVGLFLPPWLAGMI
T1 sequence (P30926 whole entry): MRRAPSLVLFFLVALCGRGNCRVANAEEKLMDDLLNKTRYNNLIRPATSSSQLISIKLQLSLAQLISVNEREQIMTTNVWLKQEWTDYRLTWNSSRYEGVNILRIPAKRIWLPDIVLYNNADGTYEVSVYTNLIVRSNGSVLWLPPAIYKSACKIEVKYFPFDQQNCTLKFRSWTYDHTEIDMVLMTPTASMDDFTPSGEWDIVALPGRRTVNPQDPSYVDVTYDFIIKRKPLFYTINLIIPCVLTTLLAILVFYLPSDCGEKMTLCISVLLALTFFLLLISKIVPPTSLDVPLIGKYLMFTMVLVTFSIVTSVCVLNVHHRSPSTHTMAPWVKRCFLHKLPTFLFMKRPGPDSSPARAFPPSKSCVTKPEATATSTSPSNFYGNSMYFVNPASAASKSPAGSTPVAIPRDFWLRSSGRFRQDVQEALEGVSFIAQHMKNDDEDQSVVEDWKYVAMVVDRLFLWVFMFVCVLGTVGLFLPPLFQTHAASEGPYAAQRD
T1 sequence (P32297 whole entry): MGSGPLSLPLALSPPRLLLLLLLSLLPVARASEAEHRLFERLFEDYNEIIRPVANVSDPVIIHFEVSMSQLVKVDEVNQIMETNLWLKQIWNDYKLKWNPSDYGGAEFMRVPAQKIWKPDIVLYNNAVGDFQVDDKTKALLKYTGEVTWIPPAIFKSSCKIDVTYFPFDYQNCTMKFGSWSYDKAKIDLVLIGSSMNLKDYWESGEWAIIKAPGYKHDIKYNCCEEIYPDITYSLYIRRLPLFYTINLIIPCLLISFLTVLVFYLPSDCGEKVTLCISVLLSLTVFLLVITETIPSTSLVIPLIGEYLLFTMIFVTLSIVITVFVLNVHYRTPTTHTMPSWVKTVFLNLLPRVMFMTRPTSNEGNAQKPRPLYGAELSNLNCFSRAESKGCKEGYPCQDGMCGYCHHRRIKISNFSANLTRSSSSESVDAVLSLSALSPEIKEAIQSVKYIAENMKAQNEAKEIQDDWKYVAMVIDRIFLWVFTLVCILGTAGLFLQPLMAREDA

SMILES | pKi [1] | Log Ki [1] | pEC50 [2] | EC50 [2] | Activity [3] | pEC50 [4] | EC50 [4] | Activity [5]
COc1cncc(N2C[C@@H]3CN[C@@H]3C2)c1 | 8.52 | -8.52 | 4.32 | 46800 nM | 55% | 4.80 | 13200 nM | 44%
N#Cc1cncc(N2C[C@@H]3CN[C@@H]3C2)c1 | 8.77 | -8.77 | 5.15 |  | 102% | 4.84 | 13200 nM | 84%
Clc1cc(N2C[C@@H]3CN[C@@H]3C2)cnc1Br | 9.70 | -9.62 | 6.22 |  | 108% | 6.40 |  | 92%
Cc1cc(N2C[C@H]3CNC[C@H]32)cnc1Cl | 9.70 | -9.7 | 6.22 |  | 133% | 6.70 | 229 nM | 97%
N#Cc1cc(N2C[C@@H]3CN[C@@H]3C2)cnc1Br | 9.52 | -9.51 | 6.22 |  | 146% | 6.10 |  | 91%
COc1cncc(N2C[C@H]3CNC[C@H]32)c1 | 9.10 | -9.12 | 4.59 |  | 90% | 5.44 | 3390 nM | 72%
C#Cc1cncc(N2C[C@@H]3CNC[C@@H]32)c1 | 9.22 | -9.21 | 4.48 | 13200 nM | 45% | 4.69 | 13500 nM | 33%
Clc1cc(N2C[C@H]3CNC[C@H]32)cnc1Cl | 9.52 | -9.55 | 6.00 |  | 117% | 6.52 | 263 nM | 92%
c1cncc(N2C[C@@H]3CNC[C@@H]32)c1 | 9.15 | -9.15 | 5.01 |  | 101% | 5.55 | 2690 nM | 97%
Cc1ncc(N2C[C@@H]3CNC[C@@H]32)cc1C#N | 9.15 | -9.18 | 5.80 |  | 116% | 6.30 |  | 95%
Clc1cncc(N2C[C@H]3CNC[C@H]32)c1 | 8.52 | -8.53 | 4.64 |  | 88% | 5.09 | 7240 nM | 81%
Cc1cc(N2C[C@H]3CN[C@H]3C2)cnc1C | 9.52 | -9.59 | 5.48 |  | 124% | 6.70 |  | 96%
Cc1cc(N2C[C@H]3CN[C@H]3C2)cnc1Cl | 10.40 | -10.4 | 6.70 | 178 nM | 228% | 6.15 | 72.4 nM | 119%
COc1cc(N2C[C@H]3CNC[C@H]32)cnc1Br | 9.70 | -9.68 | 5.74 |  | 118% | 6.05 |  | 94%
COc1cncc(N2C[C@@H]3CNC[C@@H]32)c1 | 8.14 | -8.14 | 4.51 |  | 43% | 4.61 | 22900 nM | 64%

Source: ChEMBL document CHEMBL1137618, “Synthesis and structure-activity relationship studies of 3,6-diazabicyclo[3.2.0]heptanes as novel alpha4beta2 nicotinic acetylcholine receptor selective agonists” (J Med Chem, 2007)
